From ChEMBL document CHEMBL5380783, “N-Substituted l-Iminosugars for the Treatment of Sanfilippo Type B Syndrome” (J Med Chem, 2023)
Activity calls are given as the source filed them. The rule behind the calls is not given here.

Columns and labels:
Fibroblast [1] = assay: Inhibition of lysosomal defects in Sanfilippo-B patient derived human fibroblast cells assessed as dispersion of lysosomes all over the cytoplasm at 20 uM incubated for 48 hrs by LAMP1 staining based indirect immunofluorescence assay; assay type: functional, cell-based
Procedure, shortened: (§1)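 HDFa, MPS IIIA, MPS IIIB and MPS I patient fibroblasts in DMEM, 10% FBS, grown 48 h on coverslips with 20 μM compound. Double immunostained for HS (10E4) and Lamp1 with DAPI, confocal imaging. Mean fluorescence intensity expressed relative to untreated cells (d-enantiomers: percent positive cells), 50 random cells from three experiments.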

HeLa [2] = assay: Cytotoxicity against human HeLa cells assessed as reduction in cell viability at 20 uM incubated for 48 hrs by trypan blue exclusion method; assay type: functional, cell-based
Procedure, shortened: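 HeLa cells seeded at 100,000 per well and grown overnight in complete RPMI. Exposed to 20 μM compound in the same medium for 48 h at 37 °C; untreated mock as control. Cells trypsinized, live cells counted by trypan blue exclusion on an automated counter. Means of three independent experiments, each in triplicate, with s.e.m.; Student's t-test, p < 0.05.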

Fibroblast [3] = assay: Inhibition of lysosomal defects in Sanfilippo-A patient derived human fibroblast cells assessed as reduction in accumulation of enlarged LAMP1-positive lysosomal structures within the cytoplasm at 20 uM incubated for 48 hrs by LAMP1 staining based indirect immunofluorescence assay; assay type: functional, cell-based; procedure, shortened: as §1
Fibroblast [4] = assay: Inhibition of lysosomal defects in MPS-1 patient derived human fibroblast cells assessed as reduction in accumulation of enlarged LAMP1-positive lysosomal structures within the cytoplasm at 20 uM incubated for 48 hrs by LAMP1 staining based indirect immunofluorescence assay; assay type: functional, cell-based; procedure, shortened: as §1
SK-N-BE(2) [5] = assay: Inhibition of lysosomal defects in NAGLU-silenced human SK-NBE cell clones assessed as reduction in more concentrated lysosomal distribution in the perinuclear region of the cytoplasm at 20 uM incubated for 48 hrs by LAMP1 staining based indirect immunofluorescence assay; assay type: functional
Procedure, shortened: (§2)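 Control and NAGLU-silenced SK-NBE clones grown on coverslips with 20 μM compound for 48 h. Fixed in 3.7% formaldehyde, permeabilized with saponin/BSA buffer, stained with anti-Lamp1 or anti-HS 10E4 for 1 h, then Alexa secondaries. Confocal imaging with 63× objective. Scored as percent cells with enlarged Lamp1 structures or membrane HS, plus mean fluorescence intensity, over 50 random cells from three experiments.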

Fibroblast [6] = assay: Inhibition of lysosomal defects in Sanfilippo-B patient derived human fibroblast cells assessed as reduction in accumulation of enlarged LAMP1-positive lysosomal structures within the cytoplasm at 20 uM incubated for 48 hrs by LAMP1 staining based indirect immunofluorescence assay; assay type: functional, cell-based; procedure, shortened: as §1
Fibroblast [7] = assay: Inhibition of heparan sulfate accumulation on cell membrane in MPS-1 patient derived human fibroblast cells at 20 uM incubated for 48 hrs by indirect immunofluorescence staining analysis; assay type: functional, cell-based; procedure, shortened: as §1
Fibroblast [8] = assay: Inhibition of heparan sulfate accumulation on cell membrane in Sanfilippo-B patient derived human fibroblast cells at 20 uM incubated for 48 hrs by indirect immunofluorescence staining analysis; assay type: functional, cell-based; procedure, shortened: as §1
Fibroblast [9] = assay: Effect on heparan sulfate changes in human fibroblast cells at 20 uM incubated for 48 hrs by indirect immunofluorescence staining analysis; assay type: functional, cell-based; procedure, shortened: as §1
Fibroblast [10] = assay: Inhibition of lysosomal defects in Sanfilippo-B patient derived human fibroblast cells assessed as reduction in more concentrated lysosomal distribution in the perinuclear region of the cytoplasm at 20 uM incubated for 48 hrs by LAMP1 staining based indirect immunofluorescence assay; assay type: functional, cell-based; procedure, shortened: as §1
SK-N-BE(2) [11] = assay: Inhibition of lysosomal defects in NAGLU-silenced human SK-NBE cell clones assessed as dispersion of lysosomes all over the cytoplasm at 20 uM incubated for 48 hrs by LAMP1 staining based indirect immunofluorescence assay; assay type: functional; procedure, shortened: as §2
Fibroblast [12] = assay: Inhibition of heparan sulfate accumulation on cell membrane in Sanfilippo-A patient derived human fibroblast cells at 20 uM incubated for 48 hrs by indirect immunofluorescence staining analysis; assay type: functional, cell-based; procedure, shortened: as §1
SK-N-BE(2) [13] = assay: Inhibition of lysosomal defects in NAGLU-silenced human SK-NBE cell clones assessed as reduction in accumulation of enlarged LAMP1-positive lysosomal structures within the cytoplasm at 20 uM incubated for 48 hrs by LAMP1 staining based indirect immunofluorescence assay; assay type: functional; procedure, shortened: as §2
SK-N-BE(2) [14] = assay: Effect on lysosome size and distribution in human SK-NBE cell clone assessed as at 20 uM incubated for 48 hrs by LAMP1 staining based indirect immunofluorescence assay; assay type: functional; procedure, shortened: as §2
IB3-1 [15] = assay: Antiproliferative activity against human IB3-1 cells upto 100 uM; assay type: toxicity, cell-based; settings: ib3-1, 100 µM
HaCaT [16] = assay: Antiproliferative activity against human HaCaT cells upto 100 uM; assay type: toxicity, cell-based
[17] = Antiproliferative activity against human CuFi cells upto 100 uM; assay type: toxicity, cell-based
HeLa [18] = assay: Inhibition of heparan sulfate accumulation on cell membrane in human HeLa cells at 20 uM incubated for 48 hrs by indirect immunofluorescence staining analysis; assay type: functional, cell-based
Procedure, shortened: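 HeLa cells grown 48 h with compound, then immunostained with anti-HS antibody 10E4 to gauge membrane HS.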

[19] = Cytotoxicity against human CuFi cells assessed as induction of apoptosis upto 100 uM; assay type: toxicity, cell-based
SK-N-BE(2) [20] = assay: Effect on heparan sulfate changes in human SK-NBE cell membrane at 20 uM incubated for 48 hrs by indirect immunofluorescence staining analysis; assay type: functional, cell-based; procedure, shortened: as §2
IB3-1 [21] = assay: Cytotoxicity against human IB3-1 cells assessed as induction of apoptosis upto 100 uM; assay type: toxicity, cell-based; settings: ib3-1, 100 µM
SK-N-BE(2) [22] = assay: Inhibition of heparan sulfate accumulation on cell membrane in NAGLU-silenced human SK-NBE cells clone at 20 uM incubated for 48 hrs by indirect immunofluorescence staining analysis; assay type: functional, cell-based; procedure, shortened: as §2
HaCaT [23] = assay: Cytotoxicity against human HaCaT cells assessed as induction of apoptosis upto 100 uM; assay type: toxicity, cell-based

Row | Compound | inhibition (Fibroblast [1]) | Activity (HeLa [2]) | inhibition (Fibroblast [3]) | inhibition (Fibroblast [4]) | inhibition (SK-N-BE(2) [5]) | inhibition (Fibroblast [6]) | inhibition (Fibroblast [7]) | Activity (Fibroblast [9]) | inhibition (Fibroblast [10]) | inhibition (SK-N-BE(2) [13]) | Activity (SK-N-BE(2) [14]) | Activity (IB3-1 [15]) | Activity (HaCaT [16]) | Activity [17] | inhibition (HeLa [18]) | Activity [19] | Activity (SK-N-BE(2) [20]) | Activity (IB3-1 [21]) | inhibition (SK-N-BE(2) [22]) | Activity (HaCaT [23]) | other results
1 | CCCCN1C[C@H](O)[C@@H](O)[C@H](O)[C@H]1CO | inactive | inactive | inactive | inactive | inactive | inactive | inactive | inactive | inactive | inactive | inactive | – | – | – | – | – | – | – | – | – | inhibition (Fibroblast [8]): inactive; inhibition (SK-N-BE(2) [11]): inactive; inhibition (Fibroblast [12]): inactive
2 | CCCCCCCCCN1C[C@@H](O)[C@H](O)[C@@H](O)[C@@H]1CO.Cl | inactive | inactive | – | – | – | inactive | – | inactive | inactive | inactive | inactive | Non-Toxic | Non-Toxic | Non-Toxic | inactive | Non-Toxic | inactive | Non-Toxic | inactive | Non-Toxic | –
3 | CCCCCCCCCOCCCCCN1C[C@@H](O)[C@H](O)[C@@H](O)[C@@H]1CO.Cl | inactive | inactive | – | – | – | inactive | – | inactive | inactive | inactive | inactive | Non-Toxic | Non-Toxic | Non-Toxic | inactive | Non-Toxic | inactive | Non-Toxic | inactive | Non-Toxic | –
4 | CCCCCCOCCCCCN1C[C@@H](O)[C@H](O)[C@@H](O)[C@@H]1CO.Cl | inactive | inactive | – | – | – | inactive | – | inactive | inactive | inactive | inactive | Non-Toxic | Non-Toxic | Non-Toxic | inactive | Non-Toxic | inactive | Non-Toxic | inactive | Non-Toxic | –
5 | OC[C@H]1NC[C@H](O)[C@@H](O)[C@@H]1O | inactive | inactive | inactive | inactive | inactive | inactive | inactive | inactive | inactive | inactive | inactive | – | – | – | – | – | – | – | – | – | inhibition (Fibroblast [8]): inactive; inhibition (SK-N-BE(2) [11]): inactive; inhibition (Fibroblast [12]): inactive
